One assay deals with Streptococcus pyogenes. Kind of assay: In vitro antibacterial activity against Streptococcus pyogenes ATCC 1961-1. The class given is functional. The gist of the method: (§1)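 Agar dilution MIC. DMSO stocks at 5 mg/mL were serially 2-fold diluted in nutrient broth and mixed into Mueller-Hinton agar, with 5% defibrinated rabbit blood for hemophilic bacteria. Final range was 12.5 to 0.006 µg/mL. Overnight growth was suspended in saline to McFarland 6 (2 × 10^6/mL) and Steers-replicated. Plates were incubated 30 h at 37 °C; MIC was the lowest concentration preventing visible growth.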

Another assay deals with Enterobacter cloacae. Kind of assay: In vitro antibacterial activity against Enterobacter cloacae ATCC 23355. The class given is functional. The method, boiled down:
as §1

Assay [1] can be described thus: In vitro antibacterial activity against Pseudomonas cepacia ATCC 25608. The class given is functional. The following applies: Burkholderia cepacia. The gist of the method:
as §1

The subject of another assay is Staphylococcus aureus. Kind of assay: In vitro antibacterial activity against Staphylococcus aureus ATCC 6538-P. Type of assay: functional. The method, boiled down:
as §1

The test system of the next assay is Escherichia coli. Kind of assay: In vitro antibacterial activity against Escherichia coli ATCC 15221. Type of assay: functional. The gist of the method: as §1
The next assay has as its system Proteus mirabilis. Kind of assay: In vitro antibacterial activity against Proteus mirabilis-R 119. Type of assay: functional. The gist of the method:
as §1

In another assay the test system is Haemophilus influenzae. Kind of assay: In vitro antibacterial activity against Haemophilus influenzae ATCC 9333. The class given is functional. The gist of the method: as §1
The next assay relates to Serratia marcescens. Kind of assay: In vitro antibacterial activity against Serratia marcescens ATCC 8100. The class given is functional. The gist of the method:
as §1

Assay [2] has as its system Staphylococcus epidermidis. Kind of assay: In vitro antibacterial activity against Staphylococcus epidermidis ATCC 12228. The class given is functional. The gist of the method:
as §1

The subject of assay [3] is Enterococcus faecalis. Kind of assay: In vitro antibacterial activity against Streptococcus faecalis ATCC 10741. Type of assay: functional. The method, boiled down:
as §1

Another assay relates to Klebsiella pneumoniae. Kind of assay: In vitro antibacterial activity against Klebsiella pneumoniae ATCC 23357. Type of assay: functional. The method, boiled down: as §1
Assay [4] is described as follows: In vitro antibacterial activity against Salmonella typhi-CDC M4694. The class given is functional, salmonella typhosa. The method, boiled down:
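Agar dilution MIC: compounds dissolved in DMSO (5 mg/mL stock), 2-fold serial dilutions in nutrient broth, mixed into Mueller-Hinton agar; series 12.5 down to 0.006 μg/mL. Overnight culture suspended in saline to McFarland 6 (2 × 10^6/mL), spotted with Steers replicator. Incubated 37 °C for 30 h; MIC = lowest concentration preventing visible growth.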

For another assay, the system named is Pseudomonas aeruginosa. Kind of assay: In vitro antibacterial activity against Pseudomonas aeruginosa ATCC 15422. Type of assay: functional. The gist of the method:
as §1

For a further assay, the system named is Bordetella pertussis. Kind of assay: In vitro antibacterial activity against Bordetella pertussis ATCC 10380. The class given is functional. The gist of the method:
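Agar dilution on Mueller-Hinton agar with drug from 5 mg/mL DMSO stocks, 2-fold diluted through nutrient broth to 12.5–0.006 µg/mL. Inoculum was applied by Steers replicator. MIC was read as the lowest concentration with no visible growth.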

Assay [5] relates to Enterococcus faecalis. Kind of assay: In vitro antibacterial activity against Streptococcus Streptococcus faecalis ATCC 10741. The class given is functional. The gist of the method:
as §1

This note sets out measurements from ChEMBL document CHEMBL1123737, “Synthesis, absolute configuration, and antibacterial activity of 6,7-dihydro-5,8-dimethyl-9-fluoro-1-oxo-1H,5H- benzo[ij]quinolizine-2-carboxylic acid” (1987).

Converted amounts (≈) assume the structure as drawn.

As to `Cc1c(F)cc2c(=O)c(C(=O)O)cn3c2c1CCC3C` (racemic) [IBAFLOXACIN], the MIC in the assay with Streptococcus pyogenes was determined as 0.8 µg/mL (≈ 2.91 µM); with Enterobacter cloacae, 0.2 µg/mL (≈ 0.727 µM); in assay [1], 0.8 µg/mL (≈ 2.91 µM); against Staphylococcus aureus it was 0.05 µg/mL (≈ 0.182 µM); with Escherichia coli, 0.2 µg/mL (≈ 0.727 µM); with Proteus mirabilis it was 0.8 µg/mL (≈ 2.91 µM). Further, the MIC against Haemophilus influenzae was found to be 0.006 µg/mL (≈ 0.0218 µM); against Serratia marcescens it was 0.4 µg/mL (≈ 1.45 µM); in assay [2] it was 0.1 µg/mL (≈ 0.363 µM); in the assay on Enterococcus faecalis [3], 0.8 µg/mL (≈ 2.91 µM); with Klebsiella pneumoniae, 0.2 µg/mL (≈ 0.727 µM); in assay [4], 0.1 µg/mL (≈ 0.363 µM). Also, the MIC in the assay with Pseudomonas aeruginosa amounted to 6.2 µg/mL (≈ 22.5 µM); in the assay on Bordetella pertussis, 0.025 µg/mL (≈ 0.0908 µM).

Turning to `Cc1c(F)cc2c(=O)c(C(=O)O)cn3c2c1CCC3`, the MIC was determined as 12.5 µg/mL (≈ 47.8 µM) in the assay with Streptococcus pyogenes; 0.4 µg/mL (≈ 1.53 µM) with Enterobacter cloacae; 6.2 µg/mL (≈ 23.7 µM) in assay [1]; 0.8 µg/mL (≈ 3.06 µM) in the assay on Staphylococcus aureus; 0.8 µg/mL (≈ 3.06 µM) against Escherichia coli; 1.6 µg/mL (≈ 6.12 µM) against Proteus mirabilis. In addition, the MIC was 0.1 µg/mL (≈ 0.383 µM) against Haemophilus influenzae; 12.5 µg/mL (≈ 47.8 µM) with Enterococcus faecalis [5]; 0.8 µg/mL (≈ 3.06 µM) against Serratia marcescens; 1.6 µg/mL (≈ 6.12 µM) in assay [2]; 0.8 µg/mL (≈ 3.06 µM) in the assay with Klebsiella pneumoniae; 0.4 µg/mL (≈ 1.53 µM) in assay [4]. The MIC was 12.5 µg/mL (≈ 47.8 µM) with Pseudomonas aeruginosa and 0.8 µg/mL (≈ 3.06 µM) against Bordetella pertussis.

Take `Cc1c(F)cc2c(=O)c(C(=O)O)cn3c2c1CC[C@H]3C`: the MIC in the assay on Streptococcus pyogenes is 12.5 µg/mL (≈ 45.4 µM); against Enterobacter cloacae, 3.1 µg/mL (≈ 11.3 µM); in assay [1], 12.5 µg/mL (≈ 45.4 µM); in the assay on Staphylococcus aureus, 3.1 µg/mL (≈ 11.3 µM); in the assay on Escherichia coli it was 6.2 µg/mL (≈ 22.5 µM); in the assay with Proteus mirabilis it was 12.5 µg/mL (≈ 45.4 µM). Moreover, the MIC with Haemophilus influenzae stood at 0.4 µg/mL (≈ 1.45 µM); in the assay on Enterococcus faecalis [5], 12.5 µg/mL (≈ 45.4 µM); in the assay with Serratia marcescens, 3.1 µg/mL (≈ 11.3 µM); in assay [2] it was 6.2 µg/mL (≈ 22.5 µM); in the assay with Klebsiella pneumoniae, 6.2 µg/mL (≈ 22.5 µM); in assay [4] it was 3.1 µg/mL (≈ 11.3 µM). Besides, the MIC is 12.5 µg/mL (≈ 45.4 µM) against Pseudomonas aeruginosa and 1.6 µg/mL (≈ 5.81 µM) in the assay on Bordetella pertussis.

With `Cc1c(F)cc2c(=O)c(C(=O)O)cn3c2c1CC[C@@H]3C`, the MIC in the assay on Streptococcus pyogenes was determined as 1.6 µg/mL (≈ 5.81 µM); against Enterobacter cloacae it was 0.1 µg/mL (≈ 0.363 µM); in [1], 0.8 µg/mL (≈ 2.91 µM); in the assay on Staphylococcus aureus, 0.025 µg/mL (≈ 0.0908 µM); against Escherichia coli, 0.1 µg/mL (≈ 0.363 µM); against Proteus mirabilis it was 0.4 µg/mL (≈ 1.45 µM). In addition, the MIC in the assay on Haemophilus influenzae is 0.006 µg/mL (≈ 0.0218 µM); in the assay on Enterococcus faecalis [5], 0.8 µg/mL (≈ 2.91 µM); in the assay with Serratia marcescens it was 0.2 µg/mL (≈ 0.727 µM); in assay [2] it was 0.05 µg/mL (≈ 0.182 µM); in the assay with Klebsiella pneumoniae it was 0.1 µg/mL (≈ 0.363 µM); in assay [4], 0.05 µg/mL (≈ 0.182 µM). Also, the results for the MIC with Pseudomonas aeruginosa and with Bordetella pertussis were 3.1 µg/mL (≈ 11.3 µM) and 0.012 µg/mL (≈ 0.0436 µM), respectively.
